Data as given in ChEMBL document CHEMBL1122845, “Inhibitors of blood platelet aggregation. Effects of some 1,2-benzisothiazol-3-ones on platelet responsiveness to adenosine diphosphate and collagen” (J Med Chem, 1985).
Where “and” joins values, the source holds several entries; their conditions need not be identical. Identical values can stand only once. Counter-ions that a name gives are not always drawn. Values belong to the compound of their own block, whether it stands above or below them.

What was measured:
[1] = test system: Cavia porcellus; test: Ex vivo inhibition of ADP induced guinea pig platelet aggregation following 0.08 mmol/kg administration.; type: functional
Summary of the method: (§1)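 Fasted male rats (~200 g) or guinea pigs (~300 g), n=5-10, dosed orally (5 mL/kg) in 1% methylcellulose; methylcellulose alone as control. Killed with CO2 after 2 h. Vena cava blood citrated (102 mM rat, 129 mM guinea pig); PRP adjusted to 800000/µL (rat) or 500000/µL (guinea pig). EC25 for first-phase ADP aggregation (max 8 µM) interpolated from two 2-fold-spaced ADP levels. Dose ratio = treated/control mean EC25; Student's t-test. Some groups tested as pooled PRP.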

[2] = test system: Cavia porcellus; test: The compound was tested ex vivo at a dose of 0.08 mmol/kg or collagen induced platelet aggregation in guinea pig; type: functional
Summary of the method: (§2)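 Male rats (~200 g) or guinea pigs (~300 g), overnight fasted, n=5-10, received compound orally in 1% methylcellulose (5 mL/kg); vehicle-only controls. After 2 h, CO2 kill and vena cava blood into citrate (102 mM rat, 129 mM guinea pig). PRP set to 800000/µL (rat) or 500000/µL (guinea pig). Collagen EC50 (response of 50 mm; max 50 µg/mL) interpolated from a log plot. Dose ratio = treated/control mean EC50; t-test. Pooled PRP sometimes used.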

[3] = organism: Homo sapiens; test: (§3) In vitro inhibitory activity against human platelet aggregation in the presence of collagen; type: functional, organism-based
[4] = test system: Rattus norvegicus; test: The compound was tested ex vivo at a dose of 0.08 mmol/kg for ADP induced platelet aggregation in rat; type: functional; summary of the method: as §1
[5] = test system: Rattus norvegicus; test: The compound was tested ex vivo at a dose of 0.08 mmol/kg for collagen induced platelet aggregation in rat; type: functional; summary of the method: as §2
[6] = test system: Cavia porcellus; test: Ex vivo inhibition of collagen induced guinea pig platelet aggregation following 0.08 mmol/kg administration.; type: functional; summary of the method: as §2
[7] = organism: Homo sapiens; test: In vitro inhibitory activity against human platelet aggregation in the presence of Adenosine diphosphate; type: functional
Summary of the method: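 Human citrated PRP, platelet count adjusted to 350000/µL with autologous platelet-poor plasma. 90 µL PRP preincubated 3 min at 37 °C with compound or saline (DMF vehicle where needed), stirred at 1100 rpm. ADP chosen per preparation to give a clear first-phase response (typically 1 µM). Photometric read-out: maximum rise in light transmission within 1 min. IC50 determined.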

[8] = test system: Rattus norvegicus; test: The compound was tested ex vivo at a dose of 0.15 mmol/kg for ADP induced platelet aggregation in rat; type: functional; summary of the method: as §1
[9] = test system: Cavia porcellus; test: The compound was tested ex vivo fat a dose of 0.15 mmol/kg for collagen induced platelet aggregation in guinea pig; type: functional; summary of the method: as §2
[10] = test system: Cavia porcellus; test: The compound was tested ex vivo at a dose of 0.15 mmol/kg for ADP induced platelet aggregation in guinea pig; type: functional; summary of the method: as §1
[11] = test system: Rattus norvegicus; test: The compound was tested ex vivo at a dose of 0.15 mmol/kg for collagen induced platelet aggregation in rat; type: functional; summary of the method: as §2
[12] = test system: Rattus norvegicus; test: The compound was tested ex vivo at a dose of 0.3 mmol/kg for ADP induced platelet aggregation in rat; type: functional; summary of the method: as §1
[13] = test system: Rattus norvegicus; test: The compound was tested ex vivo at a dose of 0.3 mmol/kg for collagen induced platelet aggregation in rat; type: functional; summary of the method: as §2
[14] = test system: Cavia porcellus; test: The compound was tested at a dose of 0.08 mmol/kg ex vivo for collagen induced platelet aggregation in guinea pig; type: functional; summary of the method: as §2
[15] = test system: Rattus norvegicus; test: The compound was tested at a dose of 0.15 mmol/kg ex vivo for ADP induced platelet aggregation in rat; type: functional; summary of the method: as §1
[16] = organism: Homo sapiens; test: as §3; type: functional
Summary of the method: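 Aggregation measured photometrically in human citrated PRP (350000 platelets/µL, stirred at 1100 rpm). Compound or saline preincubated 3 min at 37 °C. Collagen at a just-maximal level chosen for each sample (typically 0.7-1.4 µg/mL). Maximum increase in light transmission measured. IC50 = concentration giving 50% inhibition.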

[17] = test system: Cavia porcellus; test: The compound was tested ex vivo at a dose of 0.15 mmol/kg for collagen induced platelet aggregation in guinea pig
[18] = test system: Rattus norvegicus; test: The compound was tested at a dose of 0.15 mmol/kg ex vivo for collagen induced platelet aggregation in rat; type: functional; summary of the method: as §2
[19] = test system: Cavia porcellus; test: The compound was tested ex vivo at a dose of 0.15 mmol/kg for collagen induced platelet aggregation in guinea pig; type: functional; summary of the method: as §2
[20] = test system: Rattus norvegicus; test: The compound was tested at a dose of 0.3 mmol/kg ex vivo for collagen induced platelet aggregation in rat; type: functional; summary of the method: as §2
[21] = test system: Cavia porcellus; test: The compound was tested ex vivo at a dose of 0.08 mmol/kg for collagen induced platelet aggregation in guinea pig; type: functional; summary of the method: as §2
[22] = test system: Cavia porcellus; test: The compound was tested ex vivo at a dose of 0.3 mmol/kg for ADP induced platelet aggregation in guinea pig; type: functional; summary of the method: as §1
[23] = test system: Cavia porcellus; test: The compound was tested ex vivo at a dose of 0.08 mmol/kg for ADP induced platelet aggregation in guinea pig; type: functional; summary of the method: as §1
[24] = test system: Cavia porcellus; test: The compound was tested ex vivo at a dose of 0.3 mmol/kg for collagen induced platelet aggregation in guinea pig; type: functional; summary of the method: as §2
[25] = organism: Cavia porcellus; test: The compound was tested ex vivo for collagen induced platelet aggregation in guinea pig; type: functional; summary of the method: as §2
[26] = organism: Cavia porcellus; test: The compound was tested ex vivo for ADP induced platelet aggregation in guinea pig; type: functional; summary of the method: as §1
[27] = test system: Rattus norvegicus; test: The compound was tested ex vivo at a dose of 0.15 mmol/kg for ADP induced platelet aggregation in rat
[28] = test system: Cavia porcellus; test: The compound was tested ex vivo at a dose of 0.15 mmol/kg for ADP induced platelet aggregation in guinea pig
[29] = organism: Rattus norvegicus; test: The compound was tested ex vivo for ADP induced platelet aggregation in rat; type: functional; summary of the method: as §1
[30] = organism: Rattus norvegicus; test: The compound was tested ex vivo for collagen induced platelet aggregation in rat; type: functional; summary of the method: as §2
[31] = test system: Cavia porcellus; test: The compound was tested ex vivo at a dose of 0.04 mmol/kg for ADP induced platelet aggregation in guinea pig
[32] = test system: Rattus norvegicus; test: The compound was tested ex vivo at a dose of 0.04 mmol/kg for ADP induced platelet aggregation in rat; type: functional; summary of the method: as §1
[33] = test system: Cavia porcellus; test: The compound was tested ex vivo at a dose of 0.02 mmol/kg for collagen induced platelet aggregation in guinea pig; type: functional; summary of the method: as §2
[34] = test system: Rattus norvegicus; test: The compound was tested ex vivo at a dose of 0.15 mmol/kg for collagen induced platelet aggregation in rat
[35] = test system: Cavia porcellus; test: The compound was tested ex vivo at a dose of 0.04 mmol/kg for ADP induced platelet aggregation in guinea pig; type: functional; summary of the method: as §1
[36] = test system: Rattus norvegicus; test: The compound was tested ex vivo at a dose of 0.04 mmol/kg for collagen induced platelet aggregation in rat; type: functional; summary of the method: as §2
[37] = test system: Homo sapiens; test: The compound was tested ex vivo at a dose of 0.1 mmol/kg for ADP induced platelet aggregation in rat

Structure (SMILES): O=c1c2ccccc2sn1CCCCCN1CC2CCC(CC2)C1
Activity [1]: 1.2 | Activity [2]: 2.8

Structure (SMILES): COc1cc2sn(CCCCN3CC4CCC(CC4)C3)c(=O)c2cc1OC
IC50 [3]: 16 µM | Activity [4]: 1.4 | Activity [5]: 2.4 | Activity [1]: 2.6 | Activity [6]: 5.4 | IC50 [7]: 99 µM

Structure (SMILES): O=c1c2ccccc2sn1CCN1CC2CCC(CC2)C1
Activity [8]: 1.6 | Activity [9]: 1.7 | Activity [10]: 1.1 | Activity [11]: 2.2

Structure (SMILES): CCN(CC)CCn1sc2cc(Cl)c(Cl)cc2c1=O
Activity [12]: 1.2 | Activity [8]: 0.8 | Activity [13]: 6.5 | Activity [11]: 2.1

Structure (SMILES): Cc1cc(C)c2c(=O)n(CCCN3CCCCC3)sc2c1
Activity [14]: 6.7 | Activity [1]: 1.4

IC50 [16]: 30 µM
Structure (SMILES): O=c1c2ccccc2sn1CCN1CCCC1
Activity [15]: 0.9 | Activity [10]: 1.9 | Activity [17]: 13.9 | Activity [18]: 2.3

Structure (SMILES): COc1cc2sn(CCN3CC4CCC(CC4)C3)c(=O)c2cc1OC
Activity [19]: 1.6 | IC50 [3]: 110 µM | Activity [20]: >5.8 | Activity [21]: 1.7 | Activity [12]: 1.9 | Activity [22]: 1 | Activity [23]: 1.1 | Activity [8]: 1.4 | Activity [10]: 1.3 | Activity [11]: 2.9 | Activity [24]: 1.9

IC50 [16]: 17 µM
Structure (SMILES): O=c1c2ccccc2sn1CCCN1CCCCC1
Activity [4]: 1 | Activity [5]: 2.4 | Activity [1]: 3.7 | Activity [6]: >26

collagen EC50 dose ratio (treated/control) [25]: >36
Structure (SMILES): CCN(CC)CCn1sc2cc(C)cc(C)c2c1=O.O=S(=O)(O)c1ccc2ccccc2c1
Activity [26]: 2.8

collagen EC50 dose ratio (treated/control) [19]: >47
Structure (SMILES): CCN(CC)CCn1sc2cc(OC)c(OC)cc2c1=O
Activity [27]: 2.2 | Activity [28]: 1.1 | Activity [11]: 1.5

Structure (SMILES): Cc1cc2sn(CCN3CC4CCC(CC4)C3)c(=O)c2cc1C
Activity [27]: 1 | Activity [19]: 0.7 | Activity [8]: 1.3 | Activity [18]: 1

Structure (SMILES): Cc1cc(C)c2c(=O)n(CCN3CCCC3)sc2c1
Activity [21]: > 23 | Activity [23]: > 32 | Activity [1]: >32 | Activity [6]: >23

Structure (SMILES): O=c1c2ccccc2sn1CCN1CCCCC1
Activity [4]: 1.7 | Activity [5]: 4 | Activity [1]: 1.4 | Activity [6]: 5

Structure (SMILES): COc1cc2sn(CCCN3CCCCC3)c(=O)c2cc1OC
Activity [14]: 2.5 | Activity [1]: 1.1

collagen EC50 dose ratio (treated/control) [25]: 2
Structure (SMILES): COc1cc2sn(CCCCCCN3CC4CCC(CC4)C3)c(=O)c2cc1OC
Activity [26]: 1.1

collagen EC50 dose ratio (treated/control) [25]: 4.1
Structure (SMILES): COc1cc2sn(CCCCCN3CC4CCC(CC4)C3)c(=O)c2cc1OC
Activity [26]: 1.7

IC50 [3]: 68 µM | IC50 [7]: > 1000 µM
Structure (SMILES): CC(=O)Oc1ccccc1C(=O)O [ASPIRIN]
Activity [29]: 1.1 and 1 | Activity [30]: 1.5 and 1.8 | Activity [26]: 1

IC50 [16]: 870 µM
Structure (SMILES): O=C1C(CC[S+]([O-])c2ccccc2)C(=O)N(c2ccccc2)N1c1ccccc1 (centres undefined) [SULFINPYRAZONE]
Activity [19]: 3.2 | Activity [31]: 1.1 | Activity [32]: 1 | Activity [21]: 6.2 | Activity [4]: 1.2 | Activity [23]: 1.6 | Activity [5]: 1.8 | Activity [33]: 2.9 | Activity [34]: 1.2 | Activity [10]: 1.1 | Activity [11]: 1.1 | Activity [35]: 1.1 | Activity [36]: 1.3

Structure (SMILES): Clc1ccccc1CN1CCc2sccc2C1 [TICLOPIDINE HYDROCHLORIDE]
IC50 [3]: 1060 µM | IC50 [37]: 2000 µM
